Experiments:
HCT-116 [1] = assay: Antiproliferative activity against human HCT116 cells assessed as reduction in cell viability after 48 hrs by MTT assay; format: functional, cell-based; details: HCT-116, 48 h
Huh-7 = assay: Antiproliferative activity against human HuH7 cells assessed as reduction in cell viability after 48 hrs by MTT assay; format: functional, cell-based; details: Huh-7, 48 h
HL-60 = assay: Antiproliferative activity against human HL60 cells assessed as reduction in cell viability after 48 hrs by MTT assay; format: functional, cell-based; details: HL-60, 48 h
[2] = target: T1, Phosphatidylinositol 4,5-bisphosphate 3-kinase catalytic subunit alpha isoform (Homo sapiens, UniProt P42336); assay: Inhibition of PI3Kalpha (unknown origin) using diC8-PI(4,5)P2 as substrate incubated for 3 hrs in presence of ATP by fluorescence polarization assay
Procedure, shortened: (§1)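 Fluorescence polarization competition assay, 10 μL reactions at pH 7: 2.5 mM MgCl₂, 5 mM HEPES, ATP, 10 mM DTT, 50 ng PI3K isoform, diC8-PI(4,5)P2 substrate. After 3 h at room temperature, reactions were chelator-quenched. Phosphoinositide binding protein and fluorophore-labelled tracer were added, then 1 h dark equilibration and polarization read.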

[3] = target: Phosphatidylinositol 4,5-bisphosphate 3-kinase catalytic subunit beta isoform (Homo sapiens, UniProt P42338); assay: Inhibition of PI3Kbeta (unknown origin) using diC8-PI(4,5)P2 as substrate incubated for 3 hrs in presence of ATP by fluorescence polarization assay; procedure, shortened: as §1
[4] = target: Phosphatidylinositol 4,5-bisphosphate 3-kinase catalytic subunit gamma isoform (Homo sapiens, UniProt P48736); assay: Inhibition of PI3Kgamma (unknown origin) using diC8-PI(4,5)P2 as substrate incubated for 3 hrs in presence of ATP by fluorescence polarization assay; procedure, shortened: as §1
[5] = Cytotoxicity against human 293T cells; format: cell-based; details: HEK-293T cells
[6] = target: Serine/threonine-protein kinase mTOR (Homo sapiens, UniProt P42345); assay: Inhibition of mTOR (unknown origin)
[7] = target: T1, Phosphatidylinositol 4,5-bisphosphate 3-kinase catalytic subunit alpha isoform; assay: Inhibition of PI3K-alpha in human HCT116 cells assessed as decrease in phosphorylated Akt protein expression level measured after 24 hrs by Western blot analysis; format: cell-based
Procedure, shortened: (§2)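 HCT-116 cells exposed for 24 h at 0.25, 0.5 and 1 μM, lysed in RIPA buffer, and analysed by SDS-PAGE/PVDF Western blot for p-Akt (Ser473) and p-S6K. β-actin internal control; densitometry mean ± SEM, n = 3.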

[8] = target: T1, Phosphatidylinositol 4,5-bisphosphate 3-kinase catalytic subunit alpha isoform; assay: Inhibition of PI3K-alpha in human HCT116 cells assessed as decrease in phosphorylated S6K protein expression level measured after 24 hrs by Western blot analysis; format: cell-based; procedure, shortened: as §2
HCT-116 [9] = assay: Cell cycle arrest in human HCT116 cells assessed as accumulation at G2 phase at 0.25 uM measured after 24 hrs by propidium iodide staining based flow cytometry analysis (reference value: 7.86 %); format: functional
HCT-116 [10] = assay: Cell cycle arrest in human HCT116 cells assessed as accumulation at S phase at 0.25 uM measured after 24 hrs by propidium iodide staining based flow cytometry analysis (reference value: 50.12 %); format: functional
HCT-116 [11] = assay: Cell cycle arrest in human HCT116 cells assessed as accumulation at G2 phase at 0.5 uM measured after 24 hrs by propidium iodide staining based flow cytometry analysis (reference value: 7.86 %); format: functional
HCT-116 [12] = assay: Cell cycle arrest in human HCT116 cells assessed as accumulation at S phase at 0.5 uM measured after 24 hrs by propidium iodide staining based flow cytometry analysis (reference value: 50.12 %); format: functional
HCT-116 [13] = assay: Cell cycle arrest in human HCT116 cells assessed as accumulation at G1 phase at 1 uM measured after 24 hrs by propidium iodide staining based flow cytometry analysis (reference value: 42.01 %); format: functional
HCT-116 [14] = assay: Cell cycle arrest in human HCT116 cells assessed as accumulation at G2 phase at 1 uM measured after 24 hrs by propidium iodide staining based flow cytometry analysis (reference value: 7.86 %); format: functional
HCT-116 [15] = assay: Cell cycle arrest in human HCT116 cells assessed as accumulation at S phase at 1 uM measured after 24 hrs by propidium iodide staining based flow cytometry analysis (reference value: 50.12 %); format: functional
HCT-116 [16] = assay: Induction of apoptosis in human HCT116 cells assessed as late apoptotic cells at 0.25 uM measured after 24 hrs by annexin-v-FITC/propidium iodide staining based FACScan flow cytometry analysis (reference value: 9.61 %); format: functional
HCT-116 [17] = assay: Induction of apoptosis in human HCT116 cells assessed as necrotic cells at 0.25 uM measured after 24 hrs by annexin-v-FITC/propidium iodide staining based FACScan flow cytometry analysis (reference value: 1.87 %); format: functional
HCT-116 [18] = assay: Induction of apoptosis in human HCT116 cells assessed as viable cells at 0.5 uM measured after 24 hrs by annexin-v-FITC/propidium iodide staining based FACScan flow cytometry analysis (reference value: 78.5 %); format: functional; details: HCT-116, 24 h, read-out: Activity
HCT-116 [19] = assay: Induction of apoptosis in human HCT116 cells assessed as late apoptotic cells at 0.5 uM measured after 24 hrs by annexin-v-FITC/propidium iodide staining based FACScan flow cytometry analysis (reference value: 9.61 %); format: functional
HCT-116 [20] = assay: Induction of apoptosis in human HCT116 cells assessed as necrotic cells at 0.5 uM measured after 24 hrs by annexin-v-FITC/propidium iodide staining based FACScan flow cytometry analysis (reference value: 1.87 %); format: functional
HCT-116 [21] = assay: Induction of apoptosis in human HCT116 cells assessed as viable cells at 1 uM measured after 24 hrs by annexin-v-FITC/propidium iodide staining based FACScan flow cytometry analysis (reference value: 78.5 %); format: functional; details: HCT-116, 24 h, read-out: Activity
HCT-116 [22] = assay: Induction of apoptosis in human HCT116 cells assessed as early apoptotic cells at 1 uM measured after 24 hrs by annexin-v-FITC/propidium iodide staining based FACScan flow cytometry analysis (reference value: 10.0 %); format: functional
HCT-116 [23] = assay: Induction of apoptosis in human HCT116 cells assessed as upregulation of BAX expression measured after 24 hrs by Western blot analysis; format: functional, cell-based
Procedure, shortened: (§3)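 HCT-116 cells treated at 0.25, 0.5 and 1 μM for 24 h, lysed in RIPA buffer with PMSF. Proteins separated by SDS-PAGE (8% or 10%), transferred to PVDF and probed with primary antibodies and HRP secondaries. β-actin served as internal control; bands quantified as bar graphs.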

HCT-116 [24] = assay: Induction of apoptosis in human HCT116 cells assessed as decrease in Bcl-2 protein level measured after 24 hrs by Western blot analysis; format: functional, cell-based; procedure, shortened: as §3
HCT-116 [25] = assay: Induction of apoptosis in human HCT116 cells assessed as increase in cleaved caspase-3 protein level measured after 24 hrs by Western blot analysis; format: functional, cell-based; procedure, shortened: as §3
HCT-116 [26] = assay: Induction of apoptosis in human HCT116 cells assessed as increase in cleaved caspase-9 protein level measured after 24 hrs by Western blot analysis; format: functional, cell-based; procedure, shortened: as §3

T1 sequence (P42336 whole entry, canonical isoform): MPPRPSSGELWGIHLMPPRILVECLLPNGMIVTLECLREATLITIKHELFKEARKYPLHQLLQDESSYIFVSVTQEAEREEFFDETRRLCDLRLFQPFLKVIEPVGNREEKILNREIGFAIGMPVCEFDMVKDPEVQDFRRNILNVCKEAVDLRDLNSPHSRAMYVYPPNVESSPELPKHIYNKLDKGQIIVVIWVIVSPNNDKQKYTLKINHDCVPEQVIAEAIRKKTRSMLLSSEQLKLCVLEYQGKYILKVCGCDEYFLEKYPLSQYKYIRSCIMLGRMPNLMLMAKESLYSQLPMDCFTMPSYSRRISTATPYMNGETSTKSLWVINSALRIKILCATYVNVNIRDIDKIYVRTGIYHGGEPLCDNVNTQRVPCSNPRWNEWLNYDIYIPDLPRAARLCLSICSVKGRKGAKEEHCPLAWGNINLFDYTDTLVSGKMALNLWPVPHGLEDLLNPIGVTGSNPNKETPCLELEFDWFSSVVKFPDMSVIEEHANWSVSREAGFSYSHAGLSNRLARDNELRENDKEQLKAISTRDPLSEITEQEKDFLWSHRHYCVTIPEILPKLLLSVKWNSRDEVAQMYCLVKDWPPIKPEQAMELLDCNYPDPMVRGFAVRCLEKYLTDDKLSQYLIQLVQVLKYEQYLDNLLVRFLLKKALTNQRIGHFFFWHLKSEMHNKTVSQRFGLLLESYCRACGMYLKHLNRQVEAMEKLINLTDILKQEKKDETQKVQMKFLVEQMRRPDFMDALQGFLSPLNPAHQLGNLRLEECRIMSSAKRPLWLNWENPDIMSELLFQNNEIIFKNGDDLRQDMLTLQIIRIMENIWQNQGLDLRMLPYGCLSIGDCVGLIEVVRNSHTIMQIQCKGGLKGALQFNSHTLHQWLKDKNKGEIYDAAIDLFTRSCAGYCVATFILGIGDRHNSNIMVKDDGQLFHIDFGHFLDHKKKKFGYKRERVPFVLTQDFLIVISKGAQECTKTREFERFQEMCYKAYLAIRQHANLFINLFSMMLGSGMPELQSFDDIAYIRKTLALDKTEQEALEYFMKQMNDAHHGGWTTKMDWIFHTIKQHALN
Phosphatidylinositol 4,5-bisphosphate 3-kinase catalytic subunit gamma isoform, sequence (P48736 whole entry, canonical isoform): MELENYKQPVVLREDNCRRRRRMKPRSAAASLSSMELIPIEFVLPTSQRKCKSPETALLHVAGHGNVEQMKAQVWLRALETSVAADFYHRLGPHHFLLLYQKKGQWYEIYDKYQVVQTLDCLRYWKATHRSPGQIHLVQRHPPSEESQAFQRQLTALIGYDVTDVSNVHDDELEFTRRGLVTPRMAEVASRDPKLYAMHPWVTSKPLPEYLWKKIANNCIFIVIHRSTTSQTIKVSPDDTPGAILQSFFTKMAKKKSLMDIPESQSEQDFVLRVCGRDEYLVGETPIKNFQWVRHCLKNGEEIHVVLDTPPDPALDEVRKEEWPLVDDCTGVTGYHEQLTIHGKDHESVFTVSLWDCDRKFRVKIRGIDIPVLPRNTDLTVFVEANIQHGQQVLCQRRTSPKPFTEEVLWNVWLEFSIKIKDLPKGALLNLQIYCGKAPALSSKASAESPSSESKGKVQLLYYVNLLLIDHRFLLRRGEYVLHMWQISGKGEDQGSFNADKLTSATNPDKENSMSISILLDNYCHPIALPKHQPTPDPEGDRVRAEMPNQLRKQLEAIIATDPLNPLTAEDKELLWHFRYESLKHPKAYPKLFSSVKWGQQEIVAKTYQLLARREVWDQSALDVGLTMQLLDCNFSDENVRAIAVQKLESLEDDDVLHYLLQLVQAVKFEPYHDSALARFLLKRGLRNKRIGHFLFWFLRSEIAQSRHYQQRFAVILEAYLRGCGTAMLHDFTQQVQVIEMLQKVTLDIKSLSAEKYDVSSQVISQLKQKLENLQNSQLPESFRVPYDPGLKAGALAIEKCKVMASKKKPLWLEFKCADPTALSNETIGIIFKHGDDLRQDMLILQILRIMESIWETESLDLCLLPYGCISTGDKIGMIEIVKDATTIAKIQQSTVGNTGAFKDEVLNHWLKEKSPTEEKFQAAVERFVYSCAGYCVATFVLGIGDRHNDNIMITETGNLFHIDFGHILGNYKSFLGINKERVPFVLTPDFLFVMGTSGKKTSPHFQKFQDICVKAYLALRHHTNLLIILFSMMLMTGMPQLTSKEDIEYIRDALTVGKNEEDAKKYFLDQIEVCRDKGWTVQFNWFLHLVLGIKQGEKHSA
Phosphatidylinositol 4,5-bisphosphate 3-kinase catalytic subunit beta isoform, sequence (P42338 whole entry, canonical isoform): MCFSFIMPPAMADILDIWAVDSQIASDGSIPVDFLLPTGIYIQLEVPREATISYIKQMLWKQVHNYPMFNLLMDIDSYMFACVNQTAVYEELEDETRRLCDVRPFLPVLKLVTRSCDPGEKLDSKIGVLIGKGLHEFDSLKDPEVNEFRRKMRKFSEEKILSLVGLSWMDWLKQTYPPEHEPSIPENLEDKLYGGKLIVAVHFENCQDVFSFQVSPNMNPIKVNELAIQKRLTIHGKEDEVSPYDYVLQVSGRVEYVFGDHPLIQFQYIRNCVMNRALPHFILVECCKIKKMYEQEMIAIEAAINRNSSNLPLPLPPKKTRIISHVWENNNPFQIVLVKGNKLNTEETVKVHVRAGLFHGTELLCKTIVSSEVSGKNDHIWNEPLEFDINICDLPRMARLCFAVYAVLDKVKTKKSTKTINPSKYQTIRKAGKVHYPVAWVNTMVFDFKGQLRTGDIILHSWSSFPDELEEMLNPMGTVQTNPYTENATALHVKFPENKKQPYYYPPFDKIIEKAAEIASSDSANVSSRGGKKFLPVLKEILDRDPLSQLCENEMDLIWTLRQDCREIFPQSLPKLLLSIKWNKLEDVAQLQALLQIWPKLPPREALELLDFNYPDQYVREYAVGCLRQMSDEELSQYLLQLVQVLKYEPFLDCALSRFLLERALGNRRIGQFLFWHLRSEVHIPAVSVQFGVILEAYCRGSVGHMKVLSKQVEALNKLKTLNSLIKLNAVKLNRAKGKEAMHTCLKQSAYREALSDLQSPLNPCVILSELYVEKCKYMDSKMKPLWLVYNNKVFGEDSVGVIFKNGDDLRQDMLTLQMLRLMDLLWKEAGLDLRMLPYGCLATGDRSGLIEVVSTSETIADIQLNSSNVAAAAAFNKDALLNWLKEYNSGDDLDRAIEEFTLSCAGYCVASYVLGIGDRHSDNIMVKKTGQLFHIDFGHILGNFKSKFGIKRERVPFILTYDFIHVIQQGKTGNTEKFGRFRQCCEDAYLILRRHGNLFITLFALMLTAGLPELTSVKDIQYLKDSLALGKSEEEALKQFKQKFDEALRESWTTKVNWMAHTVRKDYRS

IC50 (HCT-116 [1]): 30 nM
IC50 (Huh-7): 90 nM
IC50 (HL-60): 60 nM
IC50 [2]: 9 nM
IC50 [3]: 120 nM
IC50 [4]: 81 nM
IC50 [6]: 9380 nM
inhibition [7]: Dose-dependent effect
inhibition [8]: Dose-dependent effect
Structure (SMILES): O=c1oc2ccccc2c2nn(CN3CCN(S(=O)(=O)c4ccc(Cl)c([N+](=O)[O-])c4)CC3)cc12
CC50 [5]: 386000 nM
Activity (HCT-116 [9]): 10.73%
Activity (HCT-116 [10]): 42.4%
Activity (HCT-116 [11]): 9.52%
Activity (HCT-116 [12]): 39.53%
Activity (HCT-116 [13]): 58.13%
Activity (HCT-116 [14]): 8.09%
Activity (HCT-116 [15]): 33.78%
Activity (HCT-116 [16]): 21%
Activity (HCT-116 [17]): 6.98%
viability at 0.5 µM (HCT-116 [18]): 46%
Activity (HCT-116 [19]): 30.8%
Activity (HCT-116 [20]): 6.04%
viability at 1 µM (HCT-116 [21]): 36.6%
Activity (HCT-116 [22]): 25.5%
Activity (HCT-116 [23]): Dose-dependent effect
Activity (HCT-116 [24]): Dose-dependent effect
Activity (HCT-116 [25]): Dose-dependent effect
Activity (HCT-116 [26]): Dose-dependent effect
